From ChEMBL document CHEMBL4513216, “Probing the Open Global Health Chemical Diversity Library for Multistage-Active Starting Points for Next-Generation Antimalarials” (ACS Infect Dis, 2020)

Assay: Toxicity liver stage against HepG2, at 10uM
Type: cell-based
Design: test concentration 10 uM, cell line HepG2-A16-CD81EGFP
Conditions: human, HepG2-A16-CD81EGFP cells; read-out: INHIBITION
Procedure, shortened: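 Uninfected HepG2-A16-CD81EGFP cells, 3 × 10^3 per well, 1536-well, plated on prespotted compound at 10 μM final, parasite-free screening media added to match infected plates; puromycin 10 μM positive, DMSO 0.5% negative; run in parallel with 48 h PbLuc assay at 37 °C, 5% CO2; viability by CellTiter-Glo luminescence, normalized to controls.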

| Compound | cytotoxicity at 10 µM [%] |
| --- | --- |
| Cc1c(C)n2c(SCC(=O)N3CCCC3)nnc2[nH]c1=O | 2.4 |
| N#Cc1c2n(c3c(=O)[nH]cnc13)CCCC2 | 2.45 |
| CN1C[C@@H](NC(=O)CC(C)(C)C)C[C@H]1c1nc(-c2cnccn2)no1 | 3.08 |
| CN(Cc1ccccc1)C(=O)Cn1nc(N2CCSCC2)ccc1=O | 0.585 |
| COCCNC(=O)C1CC(=O)N(c2n[nH]c3cccc(F)c23)C1 (stereo unspecified) | 3.23 |
| O=C(O)c1ccc(N2CCC(Cc3ccccc3)CC2)nn1 | -6.14 |
| CC(=O)NCC(Cc1cccc(F)c1)n1cccc1 (stereo unspecified) | -5.36 |
| Cn1nnn(-c2ccc(NS(=O)(=O)c3ccc(F)c(Cl)c3)cc2)c1=O | -4.57 |
| O=C(c1nnn(-c2ccc(F)cc2)n1)N1CCC(O)CC1 | 5.86 |
| O=C(c1nnn(-c2ccc(Cl)cc2)n1)N(CCO)Cc1ccccc1 | -1.9 |
| O=C(c1cnccn1)N1CC(S(=O)(=O)c2ccc(Cl)cc2)C1 | -2.3 |
| Cc1nc(N2CCCC2)nc2c1CCN(C(=O)N1CCCC1)CC2 | 1.82 |
| CCN(C)C(=O)c1cc(-c2cn(C(C)C)cn2)n2ccccc12 | -1.16 |
| COc1cccc(N2CC3(CCN(c4cnccn4)C3)CC2=O)c1 (stereo unspecified) | 0.0227 |
| CN(C)C(=O)c1ccn(-c2ccc3ccccn23)n1 | 6.98 |
| C1CC(CN2C[C@@H]3C[C@@H](c4nnc(C5CC5)o4)O[C@@H]3C2)C1 | 14.9 |
| CCOc1cccc(CNc2ccccc2Cl)c1O | -2.52 |
| Cn1cccc1CNC(=O)CCCc1nnc2ccccn12 | -5.77 |
| O=C(NCCc1ccccc1)C1CCCN(c2ccc3nncn3n2)C1 (stereo unspecified) | 25.9 |
| O=C(O)c1cc2c(nc1O)CC(c1cccc(Cl)c1)CC2=O (stereo unspecified) | 9.56 |
| COc1cccc2c1ccn2CCC(=O)N1CCCC(C(=O)O)C1 (stereo unspecified) | 2.11 |
| CNc1nc2c(s1)C(c1cccc(F)c1F)CC(=O)N2 (stereo unspecified) | -2.15 |
| CC(C)n1cc(N2CC(C(=O)N3CCC(C(N)=O)CC3)CC2=O)cn1 (stereo unspecified) | -4.51 |

| Compound | cytotoxicity at 10 µM [%] |
| --- | --- |
| COCCCNC(=O)c1cc(C(C)C)nc(N2CCCC2)n1 | 6.5 |
| Cc1nc(C(=O)N2CCOC(Cc3ccc(F)cc3)C2)co1 (stereo unspecified) | -1.39 |
| Fc1ccccc1CN1CCC(c2noc(-c3ccccn3)n2)CC1 | -1.39 |
| COc1cccc(-c2ccnc(C3CCNCC3)c2)c1 | 56.4 |
| O=c1c(Cc2ccccc2)c(O)ccn1Cc1cccs1 | 10.2 |
| O=C(COC1CCCCC1)Nc1ccn(Cc2cccnc2)n1 | 5.17 |
| CCN(CC(=O)Nc1cc(C(C)(C)C)no1)Cc1ccc(Cl)s1 | 6.13 |
| CC(C)N1C(=O)CN(CCCO)CC1(C)C | 2.04 |
| CCc1ccc(C(NC(=O)CCS(C)(=O)=O)C(C)(C)C)o1 (stereo unspecified) | -3.58 |
| Cc1nc2cc(F)cc(C(=O)N3CCN(CCO)CC3)c2nc1C | -3.31 |
| Clc1cncc(N2CCN(Cc3ccon3)CC2)n1 | 6.94 |
| Cc1nc(CN2CCc3ccc(S(N)(=O)=O)cc32)oc1C | 2.63 |
| CN(CCOCC1CC1)C(=O)Nc1ccc(C#N)c(Cl)c1 | -11.1 |
| CCc1ccc(C(=O)N2CCCCC2CNS(C)(=O)=O)o1 (stereo unspecified) | -0.95 |
| COc1ccc(Cl)cc1CCNC(=O)NCc1ccncc1 | 2.53 |
| Cc1cc(C[S+]([O-])Cc2ccccc2C)no1 (stereo unspecified) | 9.13 |
| Cc1nnc(-c2ccc(C(=O)Nc3ccnc(N(C)C)n3)cc2)o1 | -1.01 |
| CCC(C)(NCC(=O)OC)c1nccs1 (stereo unspecified) | -12.7 |
| Cc1cc(NC(=O)[C@H]2CCCCN2C(=O)OC(C)(C)C)no1 | -1.48 |
| Cc1cc(C)c2c(OCC(=O)NCC(O)C(F)(F)F)nn(C)c2n1 (stereo unspecified) | 1.3 |
| COc1ccccc1CCNC(=O)NC(C)COCC(F)(F)F (stereo unspecified) | 8.91 |
| CCOc1cccnc1C(=O)N1CC=C(c2ccc(O)cc2)CC1 | -1.66 |
| CC(C)C(C)(O)CNc1cccc(F)c1C#N (stereo unspecified) | -8.87 |

| Compound | cytotoxicity at 10 µM [%] |
| --- | --- |
| Cc1cccc(-c2c[nH]c(C3CCCN3C(=O)Cn3cc(C)cn3)n2)c1 (stereo unspecified) | 4.56 |
| COc1ccc(N(Cc2ccco2)C(=O)COC(C)C)cc1F | -1.63 |
| O=C(c1cc[nH]n1)N(Cc1ccc(F)cc1)CC1CC1 | -10.8 |
| OCCn1nnnc1Cc1ccc(Br)cc1 | 1.54 |
| CNS(=O)(=O)CCCN1CCCN(Cc2ccccc2)CC1C (stereo unspecified) | 9.77 |
| CNS(=O)(=O)c1csc(C(=O)NCc2sccc2C)c1 | 4.63 |
| O=C(Nc1ccccc1OC(F)(F)F)C1CCS(=O)(=O)C1 (stereo unspecified) | 10.8 |
| COc1cccc2c1CCN(C(=O)NCCc1nccn1C)C2 | 2.38 |
| Cc1ccc(C(CNCC2CC2)N2CCOCC2)s1 (stereo unspecified) | -13.7 |
| c1ccc(OCCN2CCCC(c3noc(C4CC4)n3)C2)cc1 (stereo unspecified) | 2.58 |
| N#Cc1ccnc(N2CCN(Cc3cccc(F)c3)CC2)c1 | 0.795 |
| CCOc1cccc(C(C)NC(=O)N2CCC(C(N)=O)CC2)c1 (stereo unspecified) | -2.95 |
| COc1ccc(NC(=O)NC(C)(C)c2noc(C)n2)cc1 | -3.42 |
| CN(Cc1cnn(C)c1)C(=O)NC1CCS(=O)(=O)C1 (stereo unspecified) | -14.4 |
| CCN1CCNC(=O)C12CCN(C(=O)Cc1ccsc1)CC2 | -3.31 |
| Cc1cc(C)c(C(=O)N2CCN(c3ncccc3C#N)CC2)c(=O)[nH]1 | -3.28 |
| CCCOCCN1CCN(c2ncnc3[nH]ccc23)CC1 | -6.67 |
| O=C(c1ccc2ccccc2c1)C1CCCN(C(=O)Cn2cnnn2)C1 (stereo unspecified) | 1.54 |
| CCC1(C(=O)O)CCCN(CCOCc2ccccc2)C1 (stereo unspecified) | 7.33 |
| Cn1ccnc1-c1cn(CCCc2nnc(N)s2)nn1 | 10 |
| O=C1CCC2(CCN(Cc3cscn3)CC2)CN1CC1CCCO1 (stereo unspecified) | -5.5 |
| COCC(=O)N(Cc1cccnc1)CC1CCN(C2CCCC2)CC1 | 1.49 |
| O=C(O)[C@@H]1CN(C(=O)CCN2CCCCC2)C[C@H]1c1ccccc1 | 1.25 |

| Compound | cytotoxicity at 10 µM [%] |
| --- | --- |
| CC(=O)N1CCCC(C(=O)NCCc2csc(-c3ccncc3)n2)C1 (stereo unspecified) | 5.12 |
| CCCn1cnnc1CNC(=O)CC1C(=O)NCCN1CC=C(C)C (stereo unspecified) | 6.64 |
| CCCn1cc(-c2cc(-c3ccoc3)c(C#N)c(N)n2)c(C)n1 | 5.48 |
| Fc1ccc(C2(c3noc(CCN4CCCCO4)n3)CCOC2)cc1 (stereo unspecified) | -1.54 |
| CCCc1nc(C)cc(N2CCC3(CCC(=O)N(C4CC4)C3)CC2)n1 | -5.31 |
| Cc1cc(-c2cccc(-c3ccn(CCCO)n3)c2)nc(N(C)C)n1 | -5.42 |
| Cc1nncn1CCN1C(=O)CC2(CCCC2)CC1=O | -0.745 |
| CC1=NOC(C(=O)N2CCC(O)(c3ccc4nc(C)ccc4c3)CC2)C1 (stereo unspecified) | 2.12 |
| O[C@H]1CN(c2nc(-c3ccccc3)no2)C[C@@H]1N1CCOCC1 | -20.8 |
| O=C(NCc1cc(O)ncn1)C1CCOc2ccccc2C1 (stereo unspecified) | -6.01 |
| O=C1CN(c2ccc(CNC(=O)NCc3ccoc3)cc2)CCN1 | -1.28 |
| Cc1cnn(C2CCCN(C(=O)c3ccc(NC4CC4)nc3)C2)c1 (stereo unspecified) | -19.6 |
| Cc1csc(CNC(=O)N2CCCC(c3nncn3C)C2)n1 (stereo unspecified) | -18.3 |
| CC(C(=O)NCCCN1CCOCC1)n1cncn1 (stereo unspecified) | 1.4 |
| COc1ccc(NC(=O)CCn2nc(-c3cccs3)oc2=O)cc1OC | -9.37 |
| CCCNC(=O)CN1CCC(NC(=O)c2cc(CC)ccc2O)CC1 | 1.93 |
| Cc1ccoc1C(=O)NCc1ccnc(OCC(F)(F)F)c1 | -7.8 |
| CCN(CC)C(=O)Cn1ccc2cc(NC(=O)NC3CC3)ccc21 | -9.01 |
| CC(NC(=O)NCCCc1n[nH]c(N)c1C#N)c1ccc(F)c(F)c1 (stereo unspecified) | -10.2 |
| CCN1CCN(c2ccc(CNC(=O)c3sccc3C)cn2)CC1 | -17.8 |
| CCc1n[nH]c(C2CN(C(=O)CCn3ccccc3=O)CCO2)n1 (stereo unspecified) | 0.00528 |
| CN(C)c1ccc(CNC(=O)NCCc2ccccn2)cn1 | -4.66 |
| CCn1cc(NC(=O)NCCc2ccc3c(c2)OCO3)cn1 | 2.04 |

| Compound | cytotoxicity at 10 µM [%] |
| --- | --- |
| COc1ncccc1C(=O)N1CCCC1c1c(C)nn(C)c1Cl (stereo unspecified) | -9.35 |
| Cc1cc(C(=O)N2CCCC(n3cncn3)C2)on1 (stereo unspecified) | -22.5 |
| NC(=O)C1CCCN1c1cc(N2CCc3ccccc3C2)ncn1 (stereo unspecified) | -0.918 |
| Cc1nc(CN2CCCN(C(=O)C3(C#N)CCCCC3)CC2)cs1 | -9.98 |
| O=C(NC1CC1)[C@H]1CN(Cc2ccc3c(c2)OCO3)C[C@H]2OCC[C@@H]12 | 3.56 |
| C[C@H]1C(=O)NC[C@H]2CN(CCc3ccccc3)C[C@H]21 | 2.64 |
| O=S(=O)(C1CC1)N1CCO[C@@H]2CN(Cc3cccs3)C[C@@H]2C1 | -154 |
| O=C1COC2(CCN(c3ccccn3)CC2)CN1 | 9.52 |
| CS(=O)(=O)N1CC[C@]2(C[C@H](Oc3ccccn3)CO2)C1 | -116 |
| CCc1cnc(N2CC[C@H]3[C@@H]2CCC(=O)N3c2cccnc2)nc1 | 10.4 |
| Cc1noc([C@@H]2C[C@@H]3CCN(CC4CCOCC4)C[C@H]3O2)n1 | -130 |
| CC(C)Nc1nc(O)cc(C2CC(=O)N(Cc3ccccn3)C2)n1 (stereo unspecified) | -16.9 |
| c1ccc(CO[C@@H]2C[C@H]3CN(c4ncccn4)CCN3C2)cc1 | 0.472 |
| CCc1cnc(N2CC[C@@H]3CN(CCC(C)C)S(=O)(=O)[C@@H]3CC2)nc1 | 2.38 |
| Cc1ccc(N[C@@H]2CN(Cc3cc(C)on3)C[C@@H]3CCCO[C@@H]32)nn1 | -0.113 |
| Fc1cnc(N2CCCn3c(nnc3Cn3cccc3)C2)nc1 | -134 |
| CCN(C)S(=O)(=O)N1C[C@H]2CC[C@@H](C1)N(Cc1cscn1)C2=O | 11 |
| O=c1c2c[nH]c(N3CCCCC3)nc-2cn1-c1ccc2c(c1)OCO2 | 15 |
| O=C(c1c[nH]c(=O)c(Cl)c1)N1C[C@H]2CC[C@@H](C1)N(Cc1ccccc1)C2 | -14.5 |
